Test results taken from article PMC3945061 (Pain, 2013).

Key:
[1] = tested on: DRG neurons from Mrg KO mice; assay: Calcium imaging, DRG neurons from Mrg KO mice; format: cell-based, mouse; settings: capsaicin 0.5 μM, positive control, after JHU58
In short: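 Mrg KO mice: 845 kb chromosome 7 deletion covering 12 Mrg genes incl. MrgC11, backcrossed to C57BL/6 at least five generations. DRGs from 3–4-week-old mice were enzyme-dissociated at 37°C, plated on poly-D-lysine/laminin coverslips, and used within 24 h. Fura-2 AM loading for 30 min in the dark at room temperature; 340/380 nm ratio imaging; bath drug application; experimenter blinded to genotype.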

pain / nociception = settings: cited from earlier work
rats (lower limbs) = assay: Motor paralysis after intrathecal injection; format: in vivo, rat; settings: intrathecal lidocaine 400 μg/20 μl
[2] = tested on: SNL rats (mechanical hypersensitivity); assay: Paw withdrawal threshold; format: in vivo, rat; settings: intrathecal FMRFamide 2 mM, 10 μl, n=7, 30 and 60 minutes
In short: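 Male Sprague-Dawley rats (200–350 g) had the left L5 spinal nerve ligated with 6-0 silk and cut distally. They were tested 4–5 weeks later via an intrathecal PE-10 catheter inserted through the atlanto-occipital membrane, with compound diluted in saline. Ipsilateral plantar PWT was measured by the up-down method (von Frey 0.38–13.1 g, 4–6 s) using the Dixon formula. Tests ran in the morning, blinded.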

## COc1cc(CNC(=O)CCCC/C=C/C(C)C)ccc1O [capsaicin]
[1]
  DRG neurons from Mrg KO mice with an increase in [Ca2+]i: 32%
Pain / nociception; capsaicin
  Effect on pain, peripheral versus central application: induces burning pain in the periphery, but it inhibits pain when applied centrally

## CCN(CC)CC(=O)Nc1c(C)cccc1C [lidocaine]
Rats (lower limbs)
  Motor paralysis of the lower limbs: temporary motor paralysis of the lower limbs

## FMRFamide
[2]
  Mechanical hypersensitivity, ipsilateral PWT: inhibited mechanical hypersensitivity in the ipsilateral hindpaw of SNL rats

## γ^2-MSH
Pain / nociception; systemic and intrathecal injections
  Effect on nociception (acute and inflammatory pain models): produce pronociceptive effects in acute pain models and contribute to heat hyperalgesia in an inflammatory pain model
